ChEMBL document CHEMBL1144018, “SAR studies of capsazepinoid bronchodilators. Part 2: Chlorination and catechol replacement in the A-ring” (Bioorg Med Chem, 2008)

species on record: Homo sapiens; test: Bronchorelaxing effect on LTD4-contracted small human lung airways assessed as remaining contraction at 10 uM after 1.5 hrs relative to control; format: functional
Outline: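 Human small airways (0.5–1.5 mm diameter) from lung cancer patients, in vitro. Each preparation contracted with 10 nM LTD4 untreated, then again after 1.5 h exposure to 10 µM test compound. Value is the percent of the full LTD4 contraction that remains, given as arithmetic mean ± SEM with n in parentheses.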

Structure (SMILES) | Activity [%]
Oc1cc2c(c(Cl)c1O)CN(C(=S)NCCc1ccc(Cl)cc1)C2 | 65
CS(=O)(=O)Nc1ccc2c(c1)CCN(C(=S)NCCc1ccc(Cl)cc1)C2 | 75
Oc1c(O)c(Cl)c2c(c1Cl)CCCN(C(=S)NCCc1ccc(Cl)cc1)C2 | 38
Oc1cc2c(cc1Cl)CN(C(=S)NCCc1ccc(Cl)cc1)CCC2 | 49
Oc1ccc2c(c1Cl)CCCN(C(=S)NCCc1ccc(Cl)cc1)C2 | 67
Oc1c(Cl)cc2c(c1Cl)CN(C(=S)NCCc1ccc(Cl)cc1)CC2 | 57
Oc1cc2c(c(Cl)c1O)CCCN(C(=S)NCCc1ccc(Cl)cc1)C2 | 64
Oc1cc2c(cc1Cl)CCCN(C(=S)NCCc1ccc(Cl)cc1)C2 | 56
Nc1ccc2c(c1)CN(C(=S)NCCc1ccc(Cl)cc1)CC2 | 79
Oc1cc2c(c(Cl)c1O)CN(C(=S)NCCc1ccc(Cl)cc1)CCC2 | 63
CC1c2c(Cl)c(O)c(O)c(Cl)c2CCN1C(=S)NCCc1ccc(Cl)cc1 (stereo unspecified) | 48
Oc1c(O)c(Cl)c2c(c1Cl)CCN(C(=S)NCCc1ccc(Cl)cc1)C2Cc1ccccc1 (stereo unspecified) | 84
COC(=O)c1cc2c(cc1C(=O)OC)CN(C(=S)NCCc1ccc(Cl)cc1)CC2 | 87
N#Cc1cc2c(cc1C#N)CN(C(=S)NCCc1ccc(Cl)cc1)CC2 | 84
Oc1c(O)c(Cl)c2c(c1Cl)CCN(C(=S)NCCc1ccc(Cl)cc1)C2 | 14
Oc1c(Cl)cc2c(c1Cl)CCCN(C(=S)NCCc1ccc(Cl)cc1)C2 | 30

Structure (SMILES) | Activity [%]
S=C(NCCc1ccc(Cl)cc1)N1CCc2ccccc2C1 | 83
CS(=O)(=O)Nc1ccc2c(c1)CN(C(=S)NCCc1ccc(Cl)cc1)CC2 | 72
Oc1c(O)c(Cl)c2c(c1Cl)CCN(C(=S)NCCc1ccc(Cl)cc1)CC2 | 29
O=C(O)c1cc2c(cc1C(=O)O)CN(C(=S)NCCc1ccc(Cl)cc1)CC2 | 99
Oc1cc2c(cc1Cl)CN(C(=S)NCCc1ccc(Cl)cc1)CC2 | 73
Oc1cc2c(cc1Cl)CCN(C(=S)NCCc1ccc(Cl)cc1)C2 | 69
CC1Cc2c(Cl)c(O)c(O)c(Cl)c2CN1C(=S)NCCc1ccc(Cl)cc1 (stereo unspecified) | 31
Oc1c(Cl)cc2c(c1Cl)CCN(C(=S)NCCc1ccc(Cl)cc1)C2 | 55
Oc1ccc2c(c1Cl)CCN(C(=S)NCCc1ccc(Cl)cc1)C2 | 69
Oc1ccc2c(c1Cl)CN(C(=S)NCCc1ccc(Cl)cc1)CC2 | 47
Oc1c(O)c(Cl)c2c(c1Cl)CN(C(=S)NCCc1ccc(Cl)cc1)C2 | 31
Oc1cc2c(c(Cl)c1O)CCN(C(=S)NCCc1ccc(Cl)cc1)C2 | 40
Oc1ccc2c(c1Cl)CN(C(=S)NCCc1ccc(Cl)cc1)CCC2 | 46
Nc1ccc2c(c1)CCN(C(=S)NCCc1ccc(Cl)cc1)C2 | 62
Oc1cc2c(c(Cl)c1O)CN(C(=S)NCCc1ccc(Cl)cc1)CC2 | 49
